Assay [1] deals with T1, Ephrin type-B receptor 4 (Homo sapiens) (UniProt P54760).
T1 sequence (whole entry): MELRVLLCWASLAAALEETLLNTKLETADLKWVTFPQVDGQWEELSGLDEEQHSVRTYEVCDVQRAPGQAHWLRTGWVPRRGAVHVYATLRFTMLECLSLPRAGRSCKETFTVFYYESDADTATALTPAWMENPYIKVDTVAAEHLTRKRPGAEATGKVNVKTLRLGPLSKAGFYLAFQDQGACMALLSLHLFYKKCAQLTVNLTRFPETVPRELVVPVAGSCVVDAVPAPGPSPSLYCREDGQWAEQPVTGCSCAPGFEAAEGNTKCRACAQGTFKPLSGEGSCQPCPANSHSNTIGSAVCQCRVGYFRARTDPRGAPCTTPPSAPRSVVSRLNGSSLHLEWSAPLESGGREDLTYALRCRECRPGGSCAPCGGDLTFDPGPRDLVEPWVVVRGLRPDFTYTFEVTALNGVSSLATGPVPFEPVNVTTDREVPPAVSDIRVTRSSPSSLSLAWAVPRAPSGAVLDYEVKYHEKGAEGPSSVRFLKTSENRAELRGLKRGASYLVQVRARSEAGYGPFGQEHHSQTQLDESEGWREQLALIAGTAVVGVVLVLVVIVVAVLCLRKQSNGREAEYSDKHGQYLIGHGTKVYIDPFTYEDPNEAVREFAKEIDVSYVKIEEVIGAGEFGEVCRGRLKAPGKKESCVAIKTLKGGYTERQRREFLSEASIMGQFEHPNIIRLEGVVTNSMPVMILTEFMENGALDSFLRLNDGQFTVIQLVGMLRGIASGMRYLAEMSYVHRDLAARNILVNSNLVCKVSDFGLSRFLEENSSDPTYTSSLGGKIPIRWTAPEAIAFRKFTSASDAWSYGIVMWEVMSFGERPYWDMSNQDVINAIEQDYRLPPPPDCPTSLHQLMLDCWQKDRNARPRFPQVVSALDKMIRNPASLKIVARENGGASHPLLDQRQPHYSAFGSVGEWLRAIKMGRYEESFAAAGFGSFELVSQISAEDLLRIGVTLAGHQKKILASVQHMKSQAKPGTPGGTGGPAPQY
As to the kind of experiment: Inhibition of EphB4 at 30 uM in presence of 30 uM ATP. The procedure, abridged: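 EphB4 kinase, FRET enzymatic assay run in house with a commercial EphB4 assay kit. ATP at 30 μM, compound at 30 μM. Read-out is percent inhibition at that single concentration.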

Assay [2] concerns the target T2, Ephrin type-B receptor 4 (Homo sapiens, UniProt P54760).
T2 sequence (P54760 whole entry): T1 sequence (whole entry)
As to the kind of experiment: Inhibition of EphB4 in presence of 1 uM radiolabeled ATP. In short, it runs like this: (§1)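 Radiometric enzymatic assay run by a contract lab (Reaction Biology) on the recombinant catalytic domain of each kinase, with radiolabeled ATP at 1 μM. IC50 taken from a 10-dose response.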

The target in assay [3] is T2, Ephrin type-B receptor 4. Briefly: Inhibition of EphB4 by FRET assay in presence of 30 uM ATP. The procedure, abridged:
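In-house FRET enzymatic assay of EphB4 using a commercial EphB4 kit, ATP 30 μM. IC50 derived from concentration-response.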

Assay [4] concerns the target Tyrosine-protein kinase Lck (Homo sapiens, UniProt P06239). As to the kind of experiment: Inhibition of recombinant Lck catalytic domain in presence of 1 uM radiolabeled ATP. The procedure, abridged:
as §1

For assay [5], the target named is Tyrosine-protein kinase ABL1 (Homo sapiens, UniProt P00519). Briefly: Inhibition of recombinant Abl1 catalytic domain in presence of 1 uM radiolabeled ATP. In short, it runs like this:
as §1

Assay [6] deals with T2, Ephrin type-B receptor 4. Briefly: Inhibition of human full length EphB4 expressed in MEF cells assessed as inhibition of human ephrin B2/FC chimera-stimulated receptor autophosphorylation. Type of assay: cell-based. In short, it runs like this: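 Cellular EphB4 phosphorylation assay run by a contract lab (ProQinase) in murine embryonal fibroblasts (MEF) expressing exogenous full-length human EphB4. Cells were stimulated 2 h with human Ephrin-B2/Fc chimera to induce receptor tyrosine autophosphorylation. Read-out is inhibition of that autophosphorylation.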

The target in assay [7] is Epidermal growth factor receptor (Homo sapiens, UniProt P00533). As to the kind of experiment: Inhibition of recombinant EGFR catalytic domain in presence of 1 uM radiolabeled ATP. The procedure, abridged:
as §1

Assay [8] deals with Proto-oncogene tyrosine-protein kinase Src (Homo sapiens, UniProt P12931). As to the kind of experiment: Inhibition of recombinant Src catalytic domain in presence of 1 uM radiolabeled ATP. The procedure, abridged: as §1
Sequence of Proto-oncogene tyrosine-protein kinase Src (P12931 2-536 limits assumed): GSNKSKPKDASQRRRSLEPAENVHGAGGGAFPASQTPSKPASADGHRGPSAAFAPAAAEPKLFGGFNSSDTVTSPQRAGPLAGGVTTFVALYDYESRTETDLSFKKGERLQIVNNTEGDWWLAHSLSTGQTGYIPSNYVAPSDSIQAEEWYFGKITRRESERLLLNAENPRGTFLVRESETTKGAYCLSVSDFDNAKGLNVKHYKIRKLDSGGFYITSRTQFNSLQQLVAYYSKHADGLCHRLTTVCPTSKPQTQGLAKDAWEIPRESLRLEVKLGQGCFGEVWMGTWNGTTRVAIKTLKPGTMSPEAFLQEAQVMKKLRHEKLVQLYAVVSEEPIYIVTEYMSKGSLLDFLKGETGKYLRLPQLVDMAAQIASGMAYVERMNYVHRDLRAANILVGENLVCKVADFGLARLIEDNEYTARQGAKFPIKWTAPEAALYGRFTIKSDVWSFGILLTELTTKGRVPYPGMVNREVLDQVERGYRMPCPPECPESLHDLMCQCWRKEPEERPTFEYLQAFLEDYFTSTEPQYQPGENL
The target of assay [9] is Insulin-like growth factor 1 receptor (Homo sapiens) (UniProt P08069). As to the kind of experiment: Inhibition of recombinant IGF1R catalytic domain in presence of 1 uM radiolabeled ATP. In short, it runs like this: as §1
Sequence of Insulin-like growth factor 1 receptor (Homo sapiens) (P08069 31-736 limits assumed): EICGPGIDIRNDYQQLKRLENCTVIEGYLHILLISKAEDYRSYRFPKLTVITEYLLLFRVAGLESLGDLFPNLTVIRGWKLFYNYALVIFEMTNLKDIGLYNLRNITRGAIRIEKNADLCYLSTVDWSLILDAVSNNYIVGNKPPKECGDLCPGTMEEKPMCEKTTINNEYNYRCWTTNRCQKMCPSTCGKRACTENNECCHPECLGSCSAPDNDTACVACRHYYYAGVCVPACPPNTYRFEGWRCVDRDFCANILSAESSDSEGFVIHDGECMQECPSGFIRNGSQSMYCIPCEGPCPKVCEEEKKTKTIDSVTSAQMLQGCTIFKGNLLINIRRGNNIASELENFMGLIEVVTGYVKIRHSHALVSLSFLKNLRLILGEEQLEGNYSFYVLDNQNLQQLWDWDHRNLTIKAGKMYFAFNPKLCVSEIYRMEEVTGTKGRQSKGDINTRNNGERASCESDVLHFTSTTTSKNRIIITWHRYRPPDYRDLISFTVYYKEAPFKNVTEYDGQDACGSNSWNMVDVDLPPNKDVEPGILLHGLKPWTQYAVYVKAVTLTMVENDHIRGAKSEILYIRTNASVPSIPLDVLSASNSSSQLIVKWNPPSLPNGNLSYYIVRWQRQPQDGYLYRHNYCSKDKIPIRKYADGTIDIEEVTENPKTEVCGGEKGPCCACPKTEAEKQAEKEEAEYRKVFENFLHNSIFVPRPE
Sequence of Insulin-like growth factor 1 receptor (Homo sapiens) (P08069 741-1367 limits assumed): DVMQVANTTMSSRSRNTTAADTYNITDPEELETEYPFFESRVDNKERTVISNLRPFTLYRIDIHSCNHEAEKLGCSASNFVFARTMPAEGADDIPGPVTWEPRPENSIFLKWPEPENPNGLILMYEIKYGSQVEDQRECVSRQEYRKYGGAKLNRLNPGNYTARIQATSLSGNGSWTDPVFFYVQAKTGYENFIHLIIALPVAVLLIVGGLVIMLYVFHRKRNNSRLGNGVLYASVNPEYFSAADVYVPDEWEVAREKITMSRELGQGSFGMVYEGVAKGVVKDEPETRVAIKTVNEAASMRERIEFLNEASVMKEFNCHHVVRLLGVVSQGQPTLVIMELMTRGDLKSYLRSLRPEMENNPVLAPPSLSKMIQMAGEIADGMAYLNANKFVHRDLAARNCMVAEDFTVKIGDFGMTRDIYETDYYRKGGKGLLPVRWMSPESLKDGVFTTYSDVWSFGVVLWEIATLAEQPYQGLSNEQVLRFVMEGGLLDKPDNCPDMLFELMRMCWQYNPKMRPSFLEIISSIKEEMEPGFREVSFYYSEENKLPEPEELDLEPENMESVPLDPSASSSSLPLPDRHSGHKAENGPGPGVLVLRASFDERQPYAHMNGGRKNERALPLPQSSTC

The source made the active and inactive calls. The rule behind the calls is not given here.

Sequence of Tyrosine-protein kinase ABL1 (P00519 whole entry, the tested form may be a part): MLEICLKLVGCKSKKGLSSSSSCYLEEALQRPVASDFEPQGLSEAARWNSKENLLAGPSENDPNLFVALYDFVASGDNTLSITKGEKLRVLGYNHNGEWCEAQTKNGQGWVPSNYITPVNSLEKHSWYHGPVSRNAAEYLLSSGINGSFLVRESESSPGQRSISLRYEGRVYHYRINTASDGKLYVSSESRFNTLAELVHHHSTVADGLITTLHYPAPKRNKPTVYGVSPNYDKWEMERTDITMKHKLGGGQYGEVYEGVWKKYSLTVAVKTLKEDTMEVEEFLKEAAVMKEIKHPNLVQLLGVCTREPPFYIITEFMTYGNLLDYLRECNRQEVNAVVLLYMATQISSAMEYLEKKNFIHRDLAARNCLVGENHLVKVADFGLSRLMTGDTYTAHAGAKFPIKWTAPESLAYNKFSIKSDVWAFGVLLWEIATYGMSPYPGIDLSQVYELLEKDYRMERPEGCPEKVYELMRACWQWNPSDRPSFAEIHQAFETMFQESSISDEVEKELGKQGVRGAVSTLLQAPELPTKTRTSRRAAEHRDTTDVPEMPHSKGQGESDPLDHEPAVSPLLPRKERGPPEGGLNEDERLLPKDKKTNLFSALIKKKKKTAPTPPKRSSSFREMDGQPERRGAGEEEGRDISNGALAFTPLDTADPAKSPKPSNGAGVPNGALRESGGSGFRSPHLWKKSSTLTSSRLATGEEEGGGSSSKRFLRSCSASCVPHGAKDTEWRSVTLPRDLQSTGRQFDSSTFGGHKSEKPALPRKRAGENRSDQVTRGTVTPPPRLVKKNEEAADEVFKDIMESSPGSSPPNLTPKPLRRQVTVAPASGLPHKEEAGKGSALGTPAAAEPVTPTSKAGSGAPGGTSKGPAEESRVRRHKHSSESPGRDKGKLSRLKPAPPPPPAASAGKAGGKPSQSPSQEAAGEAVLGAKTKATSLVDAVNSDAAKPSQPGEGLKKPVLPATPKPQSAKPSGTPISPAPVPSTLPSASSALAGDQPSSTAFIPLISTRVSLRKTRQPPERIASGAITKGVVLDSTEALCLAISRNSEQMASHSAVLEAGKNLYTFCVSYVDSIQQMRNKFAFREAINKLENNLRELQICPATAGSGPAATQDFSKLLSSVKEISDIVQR
Sequence of Tyrosine-protein kinase Lck (P06239 whole entry, the tested form may be a part): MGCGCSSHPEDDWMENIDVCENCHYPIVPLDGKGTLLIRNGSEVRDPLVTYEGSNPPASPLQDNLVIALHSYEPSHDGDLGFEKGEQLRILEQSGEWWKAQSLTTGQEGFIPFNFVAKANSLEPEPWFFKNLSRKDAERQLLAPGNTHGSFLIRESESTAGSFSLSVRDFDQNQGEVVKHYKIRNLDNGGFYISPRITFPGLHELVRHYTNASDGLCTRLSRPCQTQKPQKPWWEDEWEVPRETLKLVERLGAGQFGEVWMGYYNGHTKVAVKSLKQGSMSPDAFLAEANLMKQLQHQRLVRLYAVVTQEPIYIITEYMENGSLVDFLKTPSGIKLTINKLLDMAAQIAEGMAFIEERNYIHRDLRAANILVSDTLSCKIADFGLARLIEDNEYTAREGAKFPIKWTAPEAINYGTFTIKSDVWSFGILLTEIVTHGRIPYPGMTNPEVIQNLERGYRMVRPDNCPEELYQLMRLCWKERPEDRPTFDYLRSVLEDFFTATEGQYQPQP
Sequence of Epidermal growth factor receptor (P00533 whole entry, the tested form may be a part): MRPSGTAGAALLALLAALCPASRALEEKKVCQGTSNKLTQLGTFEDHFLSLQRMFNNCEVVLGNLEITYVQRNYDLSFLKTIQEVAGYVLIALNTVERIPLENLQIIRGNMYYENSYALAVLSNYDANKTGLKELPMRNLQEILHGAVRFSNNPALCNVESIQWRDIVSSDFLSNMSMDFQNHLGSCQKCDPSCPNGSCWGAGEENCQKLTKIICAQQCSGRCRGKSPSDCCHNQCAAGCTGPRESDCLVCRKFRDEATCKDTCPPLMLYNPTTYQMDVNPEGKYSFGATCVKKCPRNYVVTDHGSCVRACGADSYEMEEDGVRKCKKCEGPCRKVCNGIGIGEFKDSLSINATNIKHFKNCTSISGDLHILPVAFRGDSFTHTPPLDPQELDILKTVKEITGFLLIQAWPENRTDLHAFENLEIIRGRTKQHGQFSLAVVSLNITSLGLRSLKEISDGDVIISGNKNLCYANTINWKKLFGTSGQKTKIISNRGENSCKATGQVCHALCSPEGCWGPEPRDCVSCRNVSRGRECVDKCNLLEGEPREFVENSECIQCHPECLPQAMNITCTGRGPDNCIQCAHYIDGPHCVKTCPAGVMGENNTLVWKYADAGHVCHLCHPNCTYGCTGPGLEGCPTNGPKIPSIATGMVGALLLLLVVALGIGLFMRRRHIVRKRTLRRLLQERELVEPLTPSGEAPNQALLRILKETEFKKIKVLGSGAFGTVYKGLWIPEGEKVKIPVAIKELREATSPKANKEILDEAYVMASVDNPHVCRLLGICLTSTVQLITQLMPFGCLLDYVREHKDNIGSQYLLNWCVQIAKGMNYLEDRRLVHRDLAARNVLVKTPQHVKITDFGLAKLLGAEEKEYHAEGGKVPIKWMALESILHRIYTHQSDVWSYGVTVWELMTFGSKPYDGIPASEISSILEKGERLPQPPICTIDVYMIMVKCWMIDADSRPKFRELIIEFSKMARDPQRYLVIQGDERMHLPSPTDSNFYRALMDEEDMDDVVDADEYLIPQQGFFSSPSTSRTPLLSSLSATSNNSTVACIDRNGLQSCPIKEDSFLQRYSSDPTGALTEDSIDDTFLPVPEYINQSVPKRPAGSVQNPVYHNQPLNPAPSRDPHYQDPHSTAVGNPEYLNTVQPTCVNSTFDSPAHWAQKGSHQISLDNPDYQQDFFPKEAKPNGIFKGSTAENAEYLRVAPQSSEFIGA

For `COc1ccc(-n2c(=O)c3c(c4c(N)ncnc42)CCCC3)cc1`, the inhibition – broadly, the drop in the measured response relative to a control, in per cent – in assay [1] was determined as 37%.
With `Cc1ccccc1-n1c(=O)c2c(c3c(N)ncnc31)CCCC2`, the inhibition in assay [1] amounted to 48%. Besides, the IC50 (usually the concentration at which inhibition is half-maximal) in [2] amounted to 8400 nM.
Take `COc1cccc(-n2c(=O)c3c(c4c(N)ncnc42)CC(C)(C)OC3)c1`: the inhibition in [1] is 38%. Further, the IC50 in [2] turned out to be 14300 nM.
For the compound `COc1ccccc1-n1c(=O)c2c(c3c(N)ncnc31)CCCC2`, the inhibition in assay [1] was 5%.
As to `COc1cccc(-n2c(=O)c3c(c4c(N)ncnc42)CCCC3)c1`, in assay [1], the inhibition is 75%. The figures for the IC50 in [2] and in assay [3] were 5200 nM and 9400 nM, respectively.
In the case of `Cc1ccc(O)cc1-n1c(=O)c2c(c3c(N)ncnc31)CCCC2`, the IC50 in assay [4] is 1380 nM; in [5], 864 nM; in [6] it was 930 nM; in assay [7], 1620 nM; in assay [8] it was 338 nM; in assay [2], 160 nM. For the same compound, in [3], the IC50 is 300 nM. Besides, the inhibition result in [9] was “inactive”.
Take `COc1ccccc1-n1c(=O)c2c(c3c(N)ncnc31)CC(C)(C)OC2`: the inhibition in assay [1] turned out to be 0%.

The values are drawn from ChEMBL document CHEMBL2150975, “Discovery of a novel chemotype of tyrosine kinase inhibitors by fragment-based docking and molecular dynamics” (ACS Med Chem Lett, 2012).
